Results reported in ChEMBL document CHEMBL1125219, “A selective, reversible, competitive inhibitor of monoamine oxidase A containing no nitrogen, with negligible potentiation of tyramine-induced blood pressure rise” (J Med Chem, 1991).
pIC50, pKi: −log10 of the molar value.

Key:
[1] = biological target: T1, Amine oxidase [flavin-containing] A (Rattus norvegicus, UniProt P21396); assay: In vitro binding affinity towards Monoamine Oxidase A in rat
T1 sequence (P21396 whole entry): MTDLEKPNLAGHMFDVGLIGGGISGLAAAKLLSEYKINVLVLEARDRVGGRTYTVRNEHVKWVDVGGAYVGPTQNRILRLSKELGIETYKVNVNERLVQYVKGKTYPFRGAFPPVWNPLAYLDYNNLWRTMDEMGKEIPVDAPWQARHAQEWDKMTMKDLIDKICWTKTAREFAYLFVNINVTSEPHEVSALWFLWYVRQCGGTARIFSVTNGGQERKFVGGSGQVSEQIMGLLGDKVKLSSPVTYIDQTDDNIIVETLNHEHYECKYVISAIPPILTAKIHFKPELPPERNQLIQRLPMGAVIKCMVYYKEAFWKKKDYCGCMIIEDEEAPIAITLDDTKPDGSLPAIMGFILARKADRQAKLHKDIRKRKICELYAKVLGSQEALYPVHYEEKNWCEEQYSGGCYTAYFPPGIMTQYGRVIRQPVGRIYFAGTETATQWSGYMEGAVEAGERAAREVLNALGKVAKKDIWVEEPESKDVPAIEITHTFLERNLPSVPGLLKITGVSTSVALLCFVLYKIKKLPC

[2] = biological target: T1, Amine oxidase [flavin-containing] A; assay: The compound was tested in vitro for inhibition of Monoamine Oxidase A from rat brain
How it was run: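 Double-label radiometric assay on washed rat brain mitochondria with the test agent in vitro. Substrates were at about twice Km, and each activity was independent of the other.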

[3] = biological target: T2, Amine oxidase [flavin-containing] A (Homo sapiens, UniProt P21397); assay: In vitro binding affinity towards Monoamine Oxidase A in human
T2 sequence (P21397 whole entry): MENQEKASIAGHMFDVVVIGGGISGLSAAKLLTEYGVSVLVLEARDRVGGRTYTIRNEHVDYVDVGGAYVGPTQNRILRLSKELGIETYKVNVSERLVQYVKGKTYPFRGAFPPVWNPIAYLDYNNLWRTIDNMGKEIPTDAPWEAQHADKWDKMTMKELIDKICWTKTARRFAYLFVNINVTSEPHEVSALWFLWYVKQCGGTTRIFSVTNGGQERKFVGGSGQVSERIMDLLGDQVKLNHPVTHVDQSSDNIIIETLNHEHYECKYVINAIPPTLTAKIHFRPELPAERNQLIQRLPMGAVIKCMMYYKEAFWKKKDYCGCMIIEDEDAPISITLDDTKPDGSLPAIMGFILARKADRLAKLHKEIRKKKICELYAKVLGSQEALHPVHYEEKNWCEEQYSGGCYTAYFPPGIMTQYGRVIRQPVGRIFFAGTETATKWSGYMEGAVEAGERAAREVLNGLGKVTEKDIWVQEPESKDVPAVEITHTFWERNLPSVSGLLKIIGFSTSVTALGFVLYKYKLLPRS

[4] = biological target: T1, Amine oxidase [flavin-containing] A; assay: In vivo effective dose against Monoamine Oxidase A in rat brain; assay type: functional, organism-based
[5] = biological target: T1, Amine oxidase [flavin-containing] A; assay: The compound was tested ex vivo for inhibition of Monoamine Oxidase A in rat brain; assay type: functional, tissue-based
[6] = biological target: T1, Amine oxidase [flavin-containing] A; assay: The compound was tested ex vivo for percentage inhibition of Monoamine Oxidase A in rat brain at 20 mg/kg; NS=No significant inhibition; assay type: functional, organism-based; set-up: dose 20 mg/kg
[7] = biological target: T1, Amine oxidase [flavin-containing] A; assay: The compound was tested ex vivo for percentage inhibition of Monoamine Oxidase A in rat brain at 30 mg/kg; assay type: functional, organism-based; set-up: dose 30 mg/kg
[8] = biological target: T1, Amine oxidase [flavin-containing] A; assay: The compound was tested ex vivo for percentage inhibition of Monoamine Oxidase A in rat brain at 20 mg/Kg; assay type: functional, tissue-based

Row | SMILES | pIC50 [2] | ED50 [5] | also measured
1 | O=C(O)Cc1cccc2c1S(=O)(=O)c1ccccc1O2 | 4.52 | – | Inhibition [6]: Not Active
2 | CC(=O)c1cccc2c1S(=O)(=O)c1ccccc1O2 | 5.70 | – | inhibition at 30 mg/kg [7]: 70%
3 | O=S1(=O)c2ccccc2Oc2cccc(CCO)c21 | 7.70 | – | inhibition at 20 mg/kg [8]: 55%
4 | CC(O)c1cccc2c1S(=O)(=O)c1ccccc1O2 (configuration not stated) | 6.40 | 30 mg/kg | –

Further lines, with some results ahead:

Row | pIC50 [2] | ED50 [5] | SMILES | also measured
5 | 7.46 | 20 mg/kg | CCc1cccc2c1S(=O)(=O)c1ccccc1O2 | pKi [1]: 8.00; pKi [3]: 8.00; ED50 [4]: 8 mg/kg
6 | 5.92 | 20 mg/kg | O=S1(=O)c2ccccc2Oc2cccc(C(O)CO)c21 (configuration not stated) | –
7 | 7.40 | 20 mg/kg | C=Cc1cccc2c1S(=O)(=O)c1ccccc1O2 | –
